Experimental findings from ChEMBL document CHEMBL5316280, “Development of N-(1-Adamantyl)benzamides as Novel Anti-Inflammatory Multitarget Agents Acting as Dual Modulators of the Cannabinoid CB2 Receptor and Fatty Acid Amide Hydrolase” (J Med Chem, 2023) are described below.

Assay [1] addresses T1, Cannabinoid receptor 2 (Homo sapiens, UniProt P34972). In words: Displacement of [3H]CP55940 from recombinant human CB2 receptor expressed in HEK293 cell membrane incubated for 90 mins by beta scintillation counter method. In kind it is cell membranes. A digest of the protocol:
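HEK293 membranes stably expressing human CB2 (50 µg protein/well) competed with 0.2 nM [3H]-CP55,940 (final) against test compound at 10⁻¹²–10⁻⁵ M in Tris-HCl 50 mM, EGTA 2.5 mM, MgCl₂ 5 mM, 0.1% fatty-acid-free BSA, pH 7.4; 90 min at 30 °C. Nonspecific binding defined with 10 µM GW405833.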
On the technique in general: Displacement assays read how much labelled ligand stays bound in the presence of the test substance.

Assay [2] in a line: Metal chelating activity assessed as Fe2+-compound complex formation incubated for 15 mins by Ferrozine based assay. A digest of the protocol:
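FeSO₄ (25 µM) in water incubated with or without test compound (100 µM, DMSO) for 15 min at room temperature, 300 µL final. Ferrozine then added (1 mM final), shaken 15 min at room temperature. Absorbance of the ferrozine–Fe(II) magenta complex read at 562 nm; chelation seen as reduced complex formation.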

Assay [3] addresses T2, Fatty-acid amide hydrolase 1 (Homo sapiens, UniProt O00519).
T2 sequence (O00519 whole entry): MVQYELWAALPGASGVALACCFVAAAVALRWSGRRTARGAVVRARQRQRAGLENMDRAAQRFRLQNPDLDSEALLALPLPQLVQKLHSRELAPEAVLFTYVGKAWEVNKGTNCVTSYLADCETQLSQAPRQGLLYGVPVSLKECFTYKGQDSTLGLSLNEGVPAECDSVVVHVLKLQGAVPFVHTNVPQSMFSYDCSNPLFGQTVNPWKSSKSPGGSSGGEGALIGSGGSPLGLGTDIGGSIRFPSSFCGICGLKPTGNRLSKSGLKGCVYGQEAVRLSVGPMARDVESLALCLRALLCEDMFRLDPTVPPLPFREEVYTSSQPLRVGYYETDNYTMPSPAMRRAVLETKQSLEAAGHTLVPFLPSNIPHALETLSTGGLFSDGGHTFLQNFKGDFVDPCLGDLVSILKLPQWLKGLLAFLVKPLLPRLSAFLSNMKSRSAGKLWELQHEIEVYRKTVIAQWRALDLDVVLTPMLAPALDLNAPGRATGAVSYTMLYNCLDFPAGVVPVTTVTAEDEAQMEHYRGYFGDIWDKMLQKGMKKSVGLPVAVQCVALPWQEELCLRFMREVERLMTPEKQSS
Nature of the assay: Inhibition of recombinant human FAAH using AMC-AA as substrate preincubated for 10 mins followed by substrate addition measured after 2 hrs by fluorometric assay. A digest of the protocol: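 Human recombinant FAAH preincubated with inhibitor at various concentrations in Tris-HCl 125 mM, Na₂EDTA 1 mM, pH 9.0, 10 min at room temperature with shaking. AMC-AA substrate then added (1 µM final); fluorescence read every 30 s for 2 h at 37 °C (ex 340/em 450 nm). Percent inhibition from no-inhibitor controls and no-enzyme blanks; IC50 from at least three independent runs in triplicate.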

In assay [4] the test system is THP-1. In words: Antiinflammatory activity in LPS-activated human THP-1 monocytes assessed as decrease in IL-6 level incubated for 24 hrs by ELISA based qRT-PCR analysis. It counts as functional, cell-based. A digest of the protocol:
(§1)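 THP-1 cells were seeded at 1 x 10⁵ cells/ml for 48 h. For macrophages, cells were differentiated with 0.01 µM PMA for 48 h; monocytes received no PMA. Cells were then given 24 h with or without 10 µg/ml LPS, plus ligands alone or with the CB2R inverse agonist JTE907 (10 µM). Cytokines were measured in 5 µL supernatant (from 1 x 10⁴ cells) by ProQuantum immunoassay, read as pg/ml from kit titration curves; n=3.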

For assay [5], the system named is THP-1. Nature of the assay: Antiinflammatory activity in human THP-1 macrophages assessed as increase in IL-10 level incubated for 24 hrs by ELISA based qRT-PCR analysis. It counts as functional, cell-based. A digest of the protocol: as §1
Background: ELISA stands for enzyme-linked immunosorbent assay.

The test system of assay [6] is THP-1. Nature of the assay: Antiinflammatory activity in human THP-1 macrophages assessed as decrease in IL-6 level incubated for 24 hrs by ELISA based qRT-PCR analysis. In kind it is functional, cell-based. A digest of the protocol:
as §1

The target in assay [7] is T1, Cannabinoid receptor 2. Nature of the assay: Agonist activity at human CB2 receptor overexpressed in CHO-K1 cells assessed as cAMP level incubated for 30 mins by luminescence based assay. It counts as functional, cell-based. A digest of the protocol:
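CHO-K1 cells overexpressing human CB2R were plated at 30 000 cells/well and held overnight at 37 °C, 5% CO2. Test samples were added as dose–response solutions with NKH-477 to stimulate adenylate cyclase, then incubated 30 min at 37 °C. cAMP was detected by luminescence after cell lysis. Values were normalized to NKH-477 alone as 100% response. Three independent experiments were run in triplicate.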
For orientation: Changes in cAMP serve as a functional read-out for many G protein-coupled receptors.

The target of the next assay is Cannabinoid receptor 1 (Homo sapiens, UniProt P21554). Nature of the assay: […] human CB1 receptor in CHO cells incubated for 15 mins by plate reader analysis relative to control. In kind it is cell-based. A digest of the protocol:
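CHO-CB1 C3 cells (human CB1) were seeded at 8000 cells/well in medium with dialyzed FBS and preincubated 15 min at 37 °C. Compounds or the CP55940 control were added for 15 min at 37 °C, then forskolin 10 µM for 5 min. cAMP was read by HTRF after 1 h at room temperature (λex 320 nm, λem 620-665 nm).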

For assay [8], the target named is Cannabinoid receptor 2 (Mus musculus) (UniProt P47936). In words: Agonist activity at mouse CB2 receptor transfected in CHO-K1 cells assessed as beta2-arrestin recruitment incubated for 90 mins by luminescence based assay relative to control. In kind it is functional, cell-based. Particulars: filed as agonist. A digest of the protocol:
(§2)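 PathHunter eXpress kit using mouse CB2 receptor in CHO-K1 cells. Cells were seeded 48 h before the assay in kit medium. Compounds in cell plating reagent were incubated 90 min at 37 °C, 5% CO2. Working detection solution was then added for 60 min at room temperature to read β-arrestin recruitment.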

Assay [9] concerns the target Cannabinoid receptor 2 (Mus musculus, UniProt P47936). In words: Agonist activity at mouse CB2 receptor transfected in CHO-K1 cells assessed as beta2-arrestin recruitment incubated for 90 mins by luminescence based assay. In kind it is functional, cell-based. A digest of the protocol:
as §2

pEC50, pIC50, pKi: −log10 of the molar value. Calls of active or inactive are those of the source. The rule behind the calls is not given here.

T1 sequence (P34972 whole entry): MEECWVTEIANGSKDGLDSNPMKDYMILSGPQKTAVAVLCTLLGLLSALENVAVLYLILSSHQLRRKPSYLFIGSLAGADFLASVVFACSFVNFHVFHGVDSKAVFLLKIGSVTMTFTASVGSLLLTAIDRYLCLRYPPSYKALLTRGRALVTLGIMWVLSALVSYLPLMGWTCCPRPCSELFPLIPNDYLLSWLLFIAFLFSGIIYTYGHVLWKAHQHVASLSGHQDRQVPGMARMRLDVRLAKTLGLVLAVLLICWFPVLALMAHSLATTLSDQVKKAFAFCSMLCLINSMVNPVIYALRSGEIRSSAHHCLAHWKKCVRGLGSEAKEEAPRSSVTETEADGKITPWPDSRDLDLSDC
Sequence of Cannabinoid receptor 2 (Mus musculus) (P47936 whole entry): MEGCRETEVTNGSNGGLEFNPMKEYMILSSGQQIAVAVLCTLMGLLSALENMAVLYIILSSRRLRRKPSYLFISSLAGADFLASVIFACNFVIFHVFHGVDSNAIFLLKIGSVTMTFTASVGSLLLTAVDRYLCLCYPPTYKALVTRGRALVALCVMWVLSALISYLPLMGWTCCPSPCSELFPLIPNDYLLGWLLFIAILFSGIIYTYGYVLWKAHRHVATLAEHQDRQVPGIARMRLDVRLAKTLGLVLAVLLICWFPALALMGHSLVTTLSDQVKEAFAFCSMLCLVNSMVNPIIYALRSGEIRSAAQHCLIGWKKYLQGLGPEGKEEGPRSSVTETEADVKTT
Sequence of Cannabinoid receptor 2 (Mus musculus, UniProt P47936) (P47936 whole entry): as above
Sequence of Cannabinoid receptor 1 (P21554 whole entry): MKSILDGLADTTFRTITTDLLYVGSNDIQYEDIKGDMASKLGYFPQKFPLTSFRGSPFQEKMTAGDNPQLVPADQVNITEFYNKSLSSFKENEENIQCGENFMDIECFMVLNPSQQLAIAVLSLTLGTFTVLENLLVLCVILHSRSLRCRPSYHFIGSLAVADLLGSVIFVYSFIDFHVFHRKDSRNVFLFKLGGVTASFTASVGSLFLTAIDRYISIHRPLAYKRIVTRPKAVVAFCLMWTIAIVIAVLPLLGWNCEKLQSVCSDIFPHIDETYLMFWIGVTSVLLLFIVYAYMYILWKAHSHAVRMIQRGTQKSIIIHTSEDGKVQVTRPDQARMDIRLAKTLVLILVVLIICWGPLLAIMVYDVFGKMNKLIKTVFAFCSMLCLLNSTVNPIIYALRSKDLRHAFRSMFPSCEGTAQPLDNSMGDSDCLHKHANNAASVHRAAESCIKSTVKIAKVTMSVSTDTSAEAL

As usually defined, the pKi is the negative decadic logarithm of the Ki, by convention in mol/L. For orientation: pIC50 means the IC50 on a negative log10 scale, so that one unit is a factor of ten. For `O=C(NC12CC3CC(CC(C3)C1)C2)c1ccc(O)cc1`, the negative logarithm of the Ki (pKi) on Cannabinoid receptor 2 [1] is 5.97. Moreover, in assay [2], the outcome was Active. The pIC50 in [3] is under 4.30.
For `COc1cccc(C(=O)NC23CC4CC(CC(C4)C2)C3)c1O`, in that order: 6.82, “Active” and under 4.30.
Turning to `COc1cccc(C(=O)NC23CC4CC(CC(C4)C2)C3)c1`, the pKi on Cannabinoid receptor 2 [1] is 6.29. Further, the outcome in assay [2] was Active. Moreover, the negative-log IC50 (pIC50) in assay [3] was 4.49.
For `O=C(NC12CC3CC(CC(C3)C1)C2)c1cccc(OCc2ccccc2)c1`, on Cannabinoid receptor 2 [1], the negative-log Ki (pKi) is 6.50. Moreover, the outcome in assay [2] was Active. Further, the pIC50 in [3] was 4.62.
Take `COc1ccc(C(=O)NC23CC4CC(CC(C4)C2)C3)cc1`: the pKi at Cannabinoid receptor 2 [1] was 5.61. The result in assay [2] was Active. The pIC50 in assay [3] is under 4.30.
The corresponding values for `COc1cc(Br)cc(C(=O)NC23CC4CC(CC(C4)C2)C3)c1OC` are 6.86, “Active” and 4.35.
For the molecule `O=C(NC12CC3CC(CC(C3)C1)C2)c1ccccc1`, the outcome in assay [2] was Active. Further, in assay [3], the pIC50 is 4.63.
Take `COc1cc(Br)cc(C(=O)NC23CC4CC(CC(C4)C2)C3)c1OCc1ccccc1`: at Cannabinoid receptor 2 [1], the pKi is 5.49. Also, in [2], the result was Active. The pIC50 in assay [3] is 5.06.
As to `COc1cc(Br)cc(C(=O)NC23CC4CC(CC(C4)C2)C3)c1O`, the outcome in assay [2] was Active. Also, the negative-log IC50 (pIC50) in assay [3] is 4.42.
As for `O=C(NC12CC3CC(CC(C3)C1)C2)c1ccc(OCc2ccccc2)cc1`, the pKi at Cannabinoid receptor 2 [1] is 5.41. The outcome in assay [2] was Active. In [3], the pIC50 is 4.71.
The corresponding values for `COc1cccc(C(=O)NC23CC4CC(CC(C4)C2)C3)c1OC` are 7.06, “Active” and under 4.30.
For the molecule `O=C(NC12CC3CC(CC(C3)C1)C2)c1ccccc1O`, in assay [2], the outcome was Active. Further, the negative logarithm of the IC50 (pIC50) in assay [3] is under 4.30.
On to `O=C(NC1CCCCC1)c1cn(CCN2CCOCC2)c2cc(Cl)ccc2c1=O`, for which the outcome in the assay with THP-1 [4], in the assay with THP-1 [5] and in the assay on THP-1 [6] was inactive.
`O=C(NC12CC3CC(CC(C3)C1)C2)c1cccc(O)c1`: the result in assay [2] was Active. In addition, in [3], the pIC50 was 4.59.
Usually pEC50 stands for the EC50 on a negative log10 scale, so that one unit is a factor of ten. On to `CCCC(C)(C)c1ccc2c(c1)OC(C)(C)[C@@H]1CC=C(C)C[C@@H]21`, for which the pEC50 on Cannabinoid receptor 2 [7] was 6.77.
Regarding `COc1ccccc1C(=O)NC12CC3CC(CC(C3)C1)C2`, the pKi at Cannabinoid receptor 2 [1] was 6.41. In addition, the result in [2] was Active. The negative-log IC50 (pIC50) in [3] was 4.31.
The Emax is the size of the effect at its maximum, as opposed to the concentration needed. As to `CCCCCCC(C)(C)c1ccc([C@H]2C[C@@H](O)CC[C@@H]2CCCO)c(O)c1`, the Emax (on Cannabinoid receptor 1; in assay [8]) was 100% each time. Also, the pEC50 at Cannabinoid receptor 2 [9] was 9.40.
As for `COc1ccc(C(=O)NC23CC4CC(CC(C4)C2)C3)cc1OC`, the pKi on Cannabinoid receptor 2 [1] was 5.52. Moreover, the outcome in [2] was Active. In assay [3], the negative logarithm of the IC50 (pIC50) is under 4.30.
